# Bioassay records as filed in PubChem.
# Casp6 inh = inhibitors of human caspase-6 | purified caspase-6, Z-VEID-R110 cleavage fluorescence | P55212 | 350,000 tested, 0.53% active | inhibition, % at 12.5 µM;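 active = mean inhibition across replicates at least about 35%, with every replicate also reaching that limit, limit read from the data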;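 also: 0% = median of neutral control wells and 100% = no fluorescence left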
# LMPTP block = blocks human LMPTP phosphatase | P24666 | recombinant LMPTP-A, OMFP fluorogenic substrate, fluorescence intensity | inhibition, % at 20 µM | 360,000 tested, 0.22% active | AID 651560;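 active = compounds that cut the enzyme signal by at least half of the control window in the single-dose screen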;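 also: plate controls were DMSO wells with enzyme plus substrate for no effect and substrate without enzyme for full effect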
#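 Assay system: LMPTP-A phosphatase enzyme | Input: 0.625 nM enzyme | Also added: Fluorogenic phosphatase substrate OMFP at 400 µM final | Compound dosing: One test concentration per compound, 20 µM, with 3% DMSO overall | Schedule: 50 min enzyme reaction at room temperature, protected from light | Signal: Fluorescence intensity | Benchmarks: no-enzyme and uninhibited controls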
# SUMO1-SIM PPI = modulators of human SUMO1-mediated protein-protein interactions | P63165 | SUMO1 binding to a labelled peptide, TR-FRET, 1 h | inhibition, % at 20 µM | AID 602429 | 360,000 tested, 0.33% active; in the data active = inhibition above about 37%
# Target sequence (P63165 whole entry, looked up): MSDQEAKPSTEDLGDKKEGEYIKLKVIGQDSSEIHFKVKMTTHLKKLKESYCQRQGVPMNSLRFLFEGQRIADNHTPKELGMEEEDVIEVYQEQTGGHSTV
# STEP block = inhibitors of human striatal-enriched phosphatase STEP. P54829. recombinant STEP, OMFP fluorogenic substrate, fluorescence. inhibition, % at 20 µM. 360,000 tested, 0.25% active. AID 588621;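 active = inhibition at 20 µM, scaled per plate between control wells, above about 37%, limit read from the data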;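 also: 0% = DMSO with enzyme and substrate and 100% = substrate only without enzyme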
# Target sequence (P54829 whole entry, looked up): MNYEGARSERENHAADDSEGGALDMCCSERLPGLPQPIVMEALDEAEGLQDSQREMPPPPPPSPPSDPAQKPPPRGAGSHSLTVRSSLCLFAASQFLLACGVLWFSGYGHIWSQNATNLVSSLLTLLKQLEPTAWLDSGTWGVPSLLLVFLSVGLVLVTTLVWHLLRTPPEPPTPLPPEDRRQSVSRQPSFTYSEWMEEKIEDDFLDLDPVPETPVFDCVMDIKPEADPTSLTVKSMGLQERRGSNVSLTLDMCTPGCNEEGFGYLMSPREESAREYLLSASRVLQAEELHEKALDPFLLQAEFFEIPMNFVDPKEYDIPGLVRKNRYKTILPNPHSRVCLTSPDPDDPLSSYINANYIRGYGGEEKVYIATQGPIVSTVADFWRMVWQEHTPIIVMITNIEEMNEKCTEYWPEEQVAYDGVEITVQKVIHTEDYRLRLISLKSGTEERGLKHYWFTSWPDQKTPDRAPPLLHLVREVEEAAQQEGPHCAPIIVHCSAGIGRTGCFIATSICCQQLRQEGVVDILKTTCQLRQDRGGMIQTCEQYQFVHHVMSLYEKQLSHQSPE
#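 Measure: Control-normalized % inhibition with plate pattern correction | Test system: STEP phosphatase, cell-free reaction | Medium: pH 6.0 Bis-Tris with DTT and Tween 20 | Technique: Fluorescence, 480/540 nm | Times: Reaction 20 min, ambient temperature | Doses: Single compound dose of 20 µM, 1% DMSO final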
# Scp-1 inhibitor = inhibitors of human Scp-1 phosphatase; Q9GZU7; Recombinant Scp1, phosphopeptide, malachite green phosphate absorbance; inhibition, % at 20 µM; 340,000 tested, 0.88% active;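 active = inhibition above about 50% at 20 µM, limit read from the data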;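 also: plate controls were DMSO wells with enzyme for no effect and wells lacking enzyme for full effect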
#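 Test system: SCP-1 phosphatase catalytic domain, residues 76-261 | Compound dosing: One concentration, 20 µM, with 1.0% DMSO | Schedule: 45 min room-temperature reaction, 5 min colour, 30 min stabiliser | Detection: Absorbance at 630 nm | Read-out basis: % inhibition of SCP-1 phosphate liberation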
# DNMT1 block = blocks human DNA methyltransferase DNMT1 | 360,000 tested, 0.83% active | AID 588458 | DNMT1 molecular beacon, Hinp1I cleavage, fluorescence | P26358 | inhibition (reported as % activation of signal), % at 10 µM; in the data active = inhibition above about 50%
# Scp1 confirm = confirmation of human Scp-1 phosphatase inhibitors; shares compounds with Scp-1 inhibitor; recombinant SCP-1 catalytic domain, phosphate release, malachite green absorbance; inhibition, % at 20 µM; 2,500 tested, 61% active;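 also: plate controls were DMSO with enzyme for no effect and buffer wells lacking enzyme for full effect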
# MG interference = counter-screen for Scp-1 inhibitors: colorimetric interference; shares compounds with Scp-1 inhibitor; apparent inhibition (interference), % at 20 µM; Colorimetric interference counterscreen, malachite green absorbance 630 nm; 2,500 tested, under 10 active;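 also: compounds added after enzyme reaction finished so only phosphate colour detection is probed; plate controls were DMSO wells with completed Scp-1 reaction for no effect and substrate wells lacking enzyme for full effect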
# Scp1 DSF = binds human Scp-1, shifting its melting temperature; thermal shift relative to vanadate control, % at 40 µM; AID 540329; shares compounds with Scp-1 inhibitor; 1,500 tested, 25% active; Recombinant SCP1, Sypro Orange thermal shift Tm;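 active = substances whose mean melting-temperature shift, as a percentage of the reference inhibitor's shift, reaches about 5.3%, limit read from the data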;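 also: 0% = Tm of DMSO wells and 100% = Tm with sodium orthovanadate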
# Numbers without * were called inactive; x = no result given. Hits are enriched below; roughly 1.7% of the tested compounds scored in any of these assays.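 The calls were made as follows, unless noted: active = inhibition of at least 30% at 20 µM; inactive = the rest.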
SMILES,Casp6 inh,LMPTP block,SUMO1-SIM PPI,STEP block,Scp-1 inhibitor,DNMT1 block,Scp1 confirm,MG interference,others
Cc1cccc(C(=O)O/N=C/c2ccc(Br)cc2)c1,2,3,-2,2,-17,3,x,x,
CC(C)N(C)CCOC(=O)c1ccccc1Cl,6,-3,-4,-4,-4,5,x,x,
CC(=C/C(=O)O)/C=C/c1ccc(Cl)o1,x,-1,2,9,61*,106*,54*,-15,Scp1 DSF=1
CCCc1cc(=O)n(-c2nc3ccccc3s2)[nH]1,19,0,-2,-4,-2,-2,x,x,
O=S(=O)(c1ccc(F)cc1)N1CCCC1,-3,-2,2,-6,-6,0,x,x,
CC1=NNC(=O)C1CCC(=O)N/N=C/c1ccc(C)cc1 (stereo not given),-3,x,x,x,-4,x,x,x,
CCCNC(=O)N(C)C[C@H]1Oc2ncc(-c3ccc(OC)cc3)cc2C(=O)N([C@@H](C)CO)C[C@@H]1C,-1,x,x,x,x,x,x,x,
O=C(Cn1cnc2sc(-c3ccccc3)cc2c1=O)NCc1ccccc1,x,7,-7,1,83*,11,62*,-17,Scp1 DSF=-28
S=c1[nH]nc(-c2ccccc2)n1/N=C/C=C/c1ccco1,13,-1,-9,0,-5,4,x,x,
COc1ccc(-c2csc(N3C(=O)CNC3=S)n2)cc1,x,-3,10,0,-8,4,x,x,
Cc1ccc(S(=O)(=O)N2CCN(C(=O)COC(=O)CCOc3ccccc3C)CC2)c(C)c1,9,0,0,0,66*,-1,86*,-17,Scp1 DSF=-20
CCOC(=O)c1c(C)oc2c1C(=O)c1ccccc1C2=O,8,1,-12,0,-1,-10,x,x,
COc1cc(/C=C2\C(=N)N3N=C(S(C)(=O)=O)SC3=NC2=O)ccc1OS(=O)(=O)c1ccc(C)cc1,50*,1,14,3,69*,-1,75*,-16,Scp1 DSF=12*
CCOC(=O)C1=C(CC)Nc2ccccc2N/C1=N\S(=O)(=O)c1cccc(C(C)=O)c1,-2,-1,7,-5,-6,-3,x,x,
Cc1ccc(C)c(NC(=O)CSc2ncnc3nc[nH]c23)c1,5,0,-2,0,58*,1,-19,-16,
CO[C@H]1CN(C)C(=O)c2ccc(NS(=O)(=O)c3cccc(Cl)c3)cc2OC[C@@H](C)NC[C@@H]1C,-1,x,x,x,x,x,x,x,
NC(=O)C(CC(=O)O)NC(=O)[C@@H]1CCCNc2c(I)cc([N+](=O)[O-])cc2C(=O)N[C@@H](CO)C(=O)N[C@@H](Cc2ccc(O)cc2)C(=O)N1 (stereo not given in full),x,0,-7,3,62*,10,43*,-13,Scp1 DSF=9.8*
COc1ccc2c(c1)[N+](C)(C)C(C)(C)C=C2C,-4,-2,1,-2,93*,-4,86*,-12,Scp1 DSF=-21
Cc1ccc(C(=O)OCC(=O)N(CC(C)C)c2c(N)n(Cc3ccccc3)c(=O)[nH]c2=O)o1,-5,-1,5,2,-6,-1,x,x,
Cc1ccc(NC(=O)COc2ccc(/C=N/NC(=O)CSCc3ccccc3)cc2)cc1,x,0,0,-1,85*,2,70*,-14,Scp1 DSF=-5
COc1ccccc1-c1nnc(NC(=O)OCC(C)C)s1,x,-2,7,-3,2,7,x,x,
CC1CCN(CC(=O)Nc2nn(-c3ccccc3)nc2C(N)=O)CC1,x,-1,5,-3,-5,1,x,x,
CCn1cc(C(=O)NCc2ccco2)c(=O)c2cc(F)c(N3CCN(C(=O)c4ccco4)CC3)cc21,x,6,16,3,58*,6,37*,-11,Scp1 DSF=-10
Cc1cccc(C)c1NC(=O)CSc1nnc(NC(=O)c2ccccc2C(=O)O)s1,-5,-1,2,0,65*,-1,2,-13,
Cc1ccc(Cl)cc1N1CCN(c2cccc[n+]2C)CC1,x,0,1,-2,99*,9,-4,-8,
SMILES,Casp6 inh,LMPTP block,SUMO1-SIM PPI,STEP block,Scp-1 inhibitor,DNMT1 block,Scp1 confirm,MG interference,others
O=C(Nc1ccc(Nc2ccncc2)cc1)c1ccc([N+](=O)[O-])cc1,-3,15,-36,2,-4,-3,x,x,
CCC(CO)Oc1cc(NC(=O)c2ccccc2)c2ncn(C(C)C)c2c1 (stereo not given),-1,-2,10,-3,4,0,x,x,
Cc1cc(C)c(NC(=O)Cn2nnc(C(=O)NCCc3ccccc3)c2N)c(C)c1,x,0,8,-2,-2,23,x,x,
O=C(Cn1cnc2sc(-c3ccccc3)cc2c1=O)NCCc1ccccc1,-3,1,6,1,22,26,x,x,
O=C(C[n+]1cccc2ccccc21)c1ccc(NC(=O)c2ccccc2)cc1,-3,1,-22,-2,1,-2,x,x,
O=C(CSc1nnc2scc(-c3ccccc3)n12)Nc1nsc(-c2ccccc2)n1,3,8,4,7,71*,17,74*,-8,Scp1 DSF=-19
CSc1ncccc1C(=O)OCC(=O)c1ccc2c(c1)NC(=O)CO2,-7,0,-15,-2,-4,7,x,x,
CC(=O)c1cccc(NC(=O)COC(=O)c2ccccn2)c1,0,-1,4,-2,-9,-1,x,x,
O=C(COC(=O)c1cncc(Br)c1)Nc1nnc(-c2ccccc2)o1,19,7,14,2,60*,27,71*,-12,Scp1 DSF=6.1*
CN1CCN(Cc2cc(=O)oc3cc4c(cc23)CCC4)CC1,x,-2,-2,-2,-8,5,x,x,
Cc1cc(C)n2nc(C(=O)OCC(=O)c3ccccc3)nc2n1,-6,0,1,2,73*,3,-10,-21,
CCOC(=O)N1CCC(NC(=O)Cc2ccccc2)CC1,-1,-3,0,1,-6,1,x,x,
